pEC50: −log10 of the molar value.
Tests used:
[1] = system: Cricetinae gen. sp.; test: Compound was evaluated for potency in SP-E system and relative potency was determined against Hamster urinary bladder; assay type: functional, Cricetulus griseus
Outline: (§1)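 Isolated tissue (hamster urinary bladder or rat duodenum) in 10-mL bath of Tyrode's solution gassed with 95% O2-5% CO2 at 34 °C; isotonic contraction recorded. Duodenum: peptides applied at 2-3-min intervals, contact under 30 s. Bladder: 15-30-min intervals, contact 1-3 min.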

[2] = organism: Rattus norvegicus; test: Compound was evaluated for potency in SP-E system and relative potency was determined against rat duodenum; assay type: functional; outline: as §1
[3] = organism: Cavia porcellus; test: Compound was evaluated for potency relative to neurokinin B against SP-N system (enteric nerves of Guinea pig ileum); assay type: functional
Outline: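 Neuronal SP-N receptor of guinea pig ileum assayed after desensitizing the muscular receptor with substance P methyl ester 10⁻⁷ M (2-min preincubation). Tissue in Tyrode's solution, 95% O2-5% CO2, 34 °C; isotonic contractions; peptides at 2-3-min intervals, under 30 s contact.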

[4] = organism: Cavia porcellus; test: Compound was evaluated for effective dose against guinea pig ileum; assay type: functional
Outline: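 Guinea pig ileum in 10-mL bath of Tyrode's solution, 95% O2-5% CO2, 34 °C, with atropine 10⁻⁶ M present (muscular SP-P receptor); isotonic contractions; peptides applied at 2-3-min intervals, contact under 30 s.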

[5] = organism: Rattus norvegicus; test: Compound was evaluated for effective dose against rat duodenum; assay type: functional; outline: as §1
[6] = system: Cricetinae gen. sp.; test: Compound was evaluated for effective dose against hamster bladder; assay type: functional, Cricetulus griseus; outline: as §1

| SMILES | Relative potency [1] | Relative potency [2] | Relative potency [3] | pEC50 [4] | pEC50 [5] | pEC50 [6] |
| --- | --- | --- | --- | --- | --- | --- |
| CSCC[C@H](NC(=O)[C@H](CC(C)C)NC(=O)CNC(=O)[C@@H](NC(=O)[C@H](Cc1ccccc1)NC(=O)[C@H](CO)NC(=O)[C@H](CC(=O)O)NC(=O)[C@@H](NC(=O)[C@H](CCCCN)NC(=O)[C@@H](N)Cc1c[nH]cn1)[C@@H](C)O)C(C)C)C(N)=O [NEUROKININ A] | 1 | 0.3 | 0.04 |  |  |  |
| CSCC[C@H](NC(=O)[C@H](CC(C)C)NC(=O)CNC(=O)[C@@H](NC(=O)[C@H](Cc1ccccc1)NC(=O)[C@H](Cc1ccccc1)NC(=O)[C@H](CC(=O)O)NC(=O)[C@H](Cc1c[nH]cn1)NC(=O)[C@H](CCSC)NC(=O)[C@@H](N)CC(=O)O)C(C)C)C(N)=O [NEUROKININ B] | 1 | 1 | 1 | 8.82 | 8.19 | 7.30 |
